Env fusion inh: HIV envelope-mediated fusion inhibition; hit rate 1.1% among 360,000; AID 651610; inhibition, % at 12.3 µM; HeLa-JRFL Env/CEM21 cell fusion, luciferase;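 active = mean replicate inhibition score of at least 50 and every replicate individually at or above 50; inconclusive = only one of the two criteria met; inactive = mean below 50 and not all replicates reaching 50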;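 also: 0% = plate neutral controls and 100% = maraviroc near 300 nM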
FGF22 binding: shifts melting point of recombinant human FGF22. hit rate 1.5% among 340,000. AID 651658. recombinant FGF22 thermal shift, SYPRO orange fluorescence; percent of sucrose octasulfate shift, DMSO zero. activity (Tm shift, normalised), % at 9.99 µM;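 active = mean Tm shift, scaled 0 neutral to 100 positive control, at about 1.3% or above, every replicate too, limit read from the data; inconclusive = no clear call, values can overlap the other calls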
Target sequence (Q9HCT0 whole entry, looked up): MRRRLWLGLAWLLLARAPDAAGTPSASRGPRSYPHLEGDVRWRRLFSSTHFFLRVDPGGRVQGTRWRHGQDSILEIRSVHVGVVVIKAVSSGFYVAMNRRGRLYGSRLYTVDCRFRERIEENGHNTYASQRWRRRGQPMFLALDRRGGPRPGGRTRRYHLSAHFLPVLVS
PGC1a acetyl inh: modulators of PGC1a acetylation; hit rate 0.17% among 350,000; inhibition, % at 15.6 µM; U2OS PGC1a acetylation, AlphaScreen anti-acetyl-lysine; with virally co-expressed GCN5 acetyltransferase;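 active = every replicate shows inhibition of at least 40%; inconclusive = mean inhibition at least 40% but some replicate below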;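 also: 0% = neutral control wells and 100% = positive control wells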
Ecoli rRNA inh: selective bacterial rRNA inhibition in E. coli; E. coli WT GFP vs humanized-ribosome RFP mutants, fluorescence, 24 h; hits give low values; DMSO median 0, no signal -100; GFP signal change (wild-type ribosome), % (no concentration beside the values); hit rate 1.6% among 350,000; AID 720706;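 active = significant combined selectivity score with lowered wild-type GFP, culture density cut under 30%, mutant RFP and density less affected; inactive = any of these conditions unmet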
Cneo AK release: Cryptococcus neoformans lysis via adenylate kinase release | hit rate 0.2% among 360,000 | lysis activity, % at 15 µM | C. neoformans lysis, adenylate kinase release luminescence, 4 h; normalised: neutral wells 0, clomiphene wells 100;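 active = mean lysis activity across replicates of at least 80%, whatever share of replicates individually reach that level; inactive = mean lysis activity below 80%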
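read-out = cell lysis signal | test system = log-phase Cryptococcus neoformans yeast cells | input = cells at 5 × 10^6 per mL | medium = fresh YPD growth medium | signal = luminescent adenylate kinase detection reagent | timing = 4 h at 37 °C static, read 1 h later | dosing = single dose | controls = Clomiphene as positive lysis control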
ERAP1 HTS inh: inhibitors of human ERAP1 aminopeptidase; Q9NZ08; recombinant ERAP1, Leu-AMC fluorescence, 60 min; inhibition, % at 10.7 µM; hit rate 0.15% among 340,000; AID 652197;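 active = mean replicate inhibition of at least 30%, or all replicates individually reaching that 30% level; inactive = mean below 30% and not every replicate reaching it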;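 also: 0% = neutral control wells and 100% = L-leucinethiol positive control wells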
* hit, by the source's call; ? = inconclusive; nt = no result given; ! = not confirmed by another sample; [ ] = dose if it differs, or a comment. Only some compounds are listed: those with a hit (about 3.5% of all), similar ones and a draw of the others.

SMILES	Env fusion inh	FGF22 binding	PGC1a acetyl inh	Ecoli rRNA inh	Cneo AK release	ERAP1 HTS inh
Cc1ccc(OCC(=O)N(Cc2ccccc2)c2ccccn2)cc1	16.3	0.4	-11.2	-26.8	nt	0.0
C[C@H]1C(=O)N(C)CCN1Cc1cn(C)nc1-c1ccc(Oc2ccccc2)cc1	7.1	43.6*	5.9	4.9	0.3	-2.2
COc1cccc(CNC(=O)C2(C)Oc3ccccc3NC2=O)c1 (stereo not given)	9.0	nt	-15.8	nt	1.1	nt
O=C(CCc1ccccn1)NC1CCCc2c1cnn2-c1ccc(F)cc1F (stereo not given)	3.6	0.0	-2.1	3.1	-0.2	-3.9
O=C1CC(c2ccc(Cl)cc2)Oc2ccc(Cl)cc21 (stereo not given)	-67.6	0.0	0.7	-11.9	-2.3	0.8
CCOc1ccc(NC2c3ccccc3C(=O)N2Cc2ccco2)cc1 (stereo not given)	73.6*	-0.2	nt	3.2	0.6	-1.7
COCc1nc2sc3c(c2c(=O)[nH]1)CCCC3	-64.0	nt	nt	nt	nt	nt
ONC(=Nc1ccccc1Cl)c1c(F)cccc1F	16.1	-0.1	nt	-37.0*	nt	0.5
O=C(COC(=O)c1cc(Br)ccc1Cl)NC(=O)NCc1ccccc1	-97.9	44.0*	nt	3.6	nt	-1.3
CN(C)CC(=O)N[C@H]1CC[C@H](CCNS(=O)(=O)c2ccccc2)O[C@H]1CO	10.1[16.7 µM]	-0.2	-1.4	-1.7	2.1	1.9
Cc1ccc2nc(SCC(=O)c3ccc4c(c3)OCO4)[nH]c2c1	nt	nt	5.2	-22.6*	0.2	-2.1
COc1cc(CN2C[C@@H]3N[C@H](C2)C3c2ccc(-c3ccccc3C)cc2)cc(OC)c1 (stereo not given in full)	nt	nt	104.6*!	-56.2	nt	-2.3
Clc1c(Cl)c(Cl)c2n[nH]nc2c1Cl	-7.3	0.1	0.7	-53.4*	nt	2.7
COc1cc(-c2cc(NC(C)=O)c3ncc(-c4ccc(F)cc4)n3c2)cc(OC)c1OC	26.2	0.1	-15.3	-3.6	3.3	0.6
OCC1OC(n2ccc3c(NO)ncnc32)C(O)C1O (stereo not given)	90.7*	-0.8	nt	-1.8	nt	0.6
N#Cc1c(-c2ccco2)ccn(Cc2cccc(F)c2)c1=O	-5.9	0.3	4.9	-16.9*	0.7	-4.3
NC(=S)N/N=C/c1c(O)ccc2ccccc12	49.9	-0.2	0.6	46.1	nt	1.1
CCN1C=CC(=C2C(=O)c3ccccc3C2=O)C=C1	73.2*	nt	nt	nt	-5.8	nt
COc1cccc(Nc2nc(C(C)N)cs2)n1 (stereo not given)	0.9	-0.2	8.9	11.8	-0.5	-9.2
O=C1c2ccccc2C(Nc2ccc(S(=O)(=O)N3CCCCCC3)cc2)N1c1ccccn1 (stereo not given)	4.6	0.6	10.1	-0.5	0.6	5.8
CC(C)N1CCN(Cc2ccncc2)CC1CCO (stereo not given)	3.0	41.7	4.1	18.5	nt	0.0
NS(=O)(=O)c1ccc(CCNc2ccn3nc(-c4ccccc4)cc3n2)cc1	2.5	-0.1	nt	-5.5	-12.7	15.7
Cc1ccc(C2CC(=O)C=C(NCc3ccccc3)C2)cc1 (stereo not given)	-15.5	0.2	-2.9	-31.7*	0.0	-0.4
COC(=O)c1sccc1NC(=S)N(C)C1CCCCC1	2.5	-0.2	-4.4	-26.4*	nt	nt
CCn1c(=NC(=O)CS(=O)(=O)c2ccc(C)cc2)sc2cccc(OC)c21	74.9*	-0.2	4.2	-42.6	-0.1	0.2
SMILES	Env fusion inh	FGF22 binding	PGC1a acetyl inh	Ecoli rRNA inh	Cneo AK release	ERAP1 HTS inh
COc1ccc(NC(=O)c2ccc(NC(=O)c3ccco3)cc2)c(OC)c1	4.6	0.0	nt	-14.6	-4.9	3.3
NS(=O)(=O)c1ccc(N=Nc2c(=O)[nH]n3c(=O)c4c([nH]c23)CCCC4)cc1	5.3	0.3	4.4	7.1	-2.0	8.8
CN1CCN(C(=O)C[C@@H]2CC[C@@H]3[C@H](COC[C@H](O)CN3C(=O)Nc3ccc(Cl)cc3)O2)CC1	nt	0.0	1.8	-17.6*	-2.2	-1.5
CC1(Cc2ccc(Cl)cc2)C(=O)Nc2ccc(S(=O)(=O)NC3CCCCC3)cc21 (stereo not given)	91.1*	-0.1	-16.1	-59.2	-1.1	3.9
C=CC(=O)NC(C)(C)CCN1CCOCC1	10.8	0.0	nt	15.4	nt	4.4
Cc1cc2oc(=O)cc(CN(C)Cc3cccc(F)c3)c2cc1C	-14.5	0.0	-4.9	2.2	-0.5	-1.5
CCc1nn(C(C)C(=O)NCc2ccc(Cl)cc2)c(=O)c2cc3occc3n12 (stereo not given)	-1.1	-0.1	2.8	-4.6	11.0	-3.1
Cc1ccc(S(=O)(=O)N(C)C[C@H]2Oc3ncc(Br)cc3C(=O)N([C@H](C)CO)C[C@H]2C)cc1	32.5[16.7 µM]	-0.1	-2.4	-2.3	-0.4	-3.0
CCCNC(=O)C[C@H]1C[C@@H]2c3cc(NC(=O)Nc4ccc(OC)cc4)ccc3O[C@@H]2[C@H](CO)O1	nt	-0.4	4.0	1.4	-61.8	-1.6
CCN(C(=O)CSc1nnc(NCc2ccccc2)s1)C1CCS(=O)(=O)C1 (stereo not given)	12.0	42.9*	-6.8	11.7	-1.1	-0.9
C[C@H](CO)N1C[C@H](C)[C@H](CN(C)CC2CC2)Oc2ccc(NC(=O)CCC(F)(F)F)cc2C1=O	24.6[16.7 µM]	0.0	nt	4.9	5.6	-0.8
O=S(=O)(Nc1ncn[nH]1)c1ccc(Cl)cc1	-12.9	nt	nt	nt	6.2	nt
CN1c2ccc(Br)cc2[C@@H]2[C@@H](CCN2C(=O)Cc2cccnc2)[C@@H]1CO	nt	-0.1	2.8	-3.4	89.8*	-2.5
Cn1c(SCc2nc(-c3ccc(Br)cc3)no2)nnc1-c1ccco1	-18.1	nt	0.1	nt	0.4	nt
COc1ccc(COC(=O)C2=C(C)NC(=O)NC2c2ccc(O)c(OC)c2)cc1 (stereo not given)	nt	-0.3	-0.2	-21.8*	-5.1	1.9
Cc1ccc(S(=O)(=O)N2CCCCC2)cc1NC(=O)Cn1ccc(C(F)(F)F)n1	21.0	-0.1	-6.3	-4.4	3.4	-0.1
Nc1nc2c(ncn2[C@@H]2O[C@H](C(=O)NCC(c3ccccc3)c3ccccc3)[C@@H](O)[C@H]2O)c(=O)[nH]1	75.0*	-0.1	nt	7.9	nt	0.5
CCC(OC(=O)CNS(=O)(=O)c1ccccc1)C(=O)c1ccccc1 (stereo not given)	2.0	-0.4	-3.0	7.1	7.0	-2.7
Nc1ccc(C2=Nc3cccc4cccc(c34)N2)cc1	18.1	43.4*	0.6	nt	1.3	-2.5
CC1CCc2c(C(=O)NCc3ccccn3)csc2C1 (stereo not given)	-25.0	-0.5	nt	1.6	nt	1.0
COC(=O)C1=C(C)N(Cc2cccc(C(F)(F)F)c2)C(=NCc2ccc(OC)cc2)NC1c1ccccc1 (stereo not given)	55.1*	0.0	nt	-56.1	nt	0.8
Cc1ccc(NS(=O)(=O)c2cccc(C(=O)Nc3cccnc3)c2)c(C)c1	-37.5	0.0	10.6	-45.0*	0.5	0.0

Screens (PubChem)
